Data set [1] concerns HeLa S3 (Homo sapiens). Description: Growth inhibition of human HeLaS-3 cells pretreated for 2 days measured after 24 hrs of compound wash out by Burker cell counter.
In data set [2] the target is T1, Adenosine deaminase (Bos taurus) (UniProt P56658).
T1 sequence (whole entry): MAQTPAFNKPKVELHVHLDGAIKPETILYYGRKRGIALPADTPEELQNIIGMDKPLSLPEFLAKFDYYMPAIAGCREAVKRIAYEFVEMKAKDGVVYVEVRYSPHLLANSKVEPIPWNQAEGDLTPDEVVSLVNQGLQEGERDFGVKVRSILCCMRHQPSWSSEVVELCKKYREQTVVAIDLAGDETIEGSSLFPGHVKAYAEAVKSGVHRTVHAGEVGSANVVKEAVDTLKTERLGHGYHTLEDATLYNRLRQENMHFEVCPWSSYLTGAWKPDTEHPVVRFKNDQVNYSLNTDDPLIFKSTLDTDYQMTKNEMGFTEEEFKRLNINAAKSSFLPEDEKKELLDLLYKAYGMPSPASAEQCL
Description: Inhibition of bovine ADA at 100 uM by spectrophotometric analysis. The procedure, abridged:
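Adenosine deaminase assayed at 30 C with 50 μM Ado, 50 mM potassium phosphate pH 7.2 and 0.3 nM enzyme. Deamination was followed as A262 change over 2 min. Compound tested at 100 μM, with DMSO at most 4% final and a substrate-free blank. Percent inhibition from two determinations in triplicate.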

The subject of data set [3] is HeLa S3. Description: Inhibition of DNA syntheses in human HeLaS3 cells assessed as [3H]thymidine incorporation at 10 uM after 40 mins by scintillation counter. It counts as functional, cell-based. In outline:
(§1)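 HeLaS-3 cells grown in DMEM with fetal calf serum, trypsinized, and resuspended at 10^6 cells/mL in serum-free DMEM at 37 C with 0, 10 or 50 μM compound plus 5 μCi [3H]thymidine (25 Ci/mmol) or [3H]uridine (22 Ci/mmol). Samples at 0-40 min were spotted on GF/C filters, washed in 5% TCA and ethanol, and acid-precipitable radioactivity counted. Mean of three determinations.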
(Uptake of a labelled nucleoside into DNA is a usual measure of proliferation.)

A short description of data set [4]: Metabolic stability of the compound in human HeLaS3 cell crude extract assessed as compound degradation measured upto 20 hrs pretreated at 40 uM for 3 days. Format: ADME, cell-based. The settings on record: hela s3, 20 h. The procedure, abridged:
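HeLaS-3 cells cultured 3 days with 40 μM compound added fresh every 24 h; crude extract prepared by hypotonic Hepes buffer lysis, dounce homogenization and 10000g spin. Compound (1 mM) was incubated in extract at 37 C for 0, 1, 5 and 20 h, then lyophilized and extracted twice with cold MeOH. Remaining compound was quantified by reverse-phase HPLC.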

The next data set concerns the target Adenosine kinase (Homo sapiens, UniProt P55263). The experiment in a line: Inhibition of human adenosine kinase. The settings on record: read-out: IC50.
Another data set concerns NIH3T3. Description: Cytotoxicity against mouse 3T3 cells by phenyltetrazolium bromide assay. It counts as functional, cell-based. In outline:
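Murine 3T3 fibroblasts; proliferation measured by MTT assay, with IC50 reported. Each value is the mean of three determinations; Student's t test, p < 0.05.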

The species named for another data set is Homo sapiens. The experiment in a line: Cytostatic activity against human Cen3tel cells at 40 uM after 24 to 48 hrs compound added for every 24 hrs. Format: functional, cell-based. The procedure, abridged:
(§2)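 Cells (8 × 10^4) grown at 37 C in DMEM with 10% fetal calf serum, 5 mM L-glutamine and 50 μg/mL gentamycin, with or without 40 μM compound for 3 days. Medium and compound were replaced daily. Cultures were counted every day after trypsinization.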

Data set [5] deals with K562. The experiment in a line: Cytotoxicity against human K562 cells assessed as dead cells after 7 days by Burker cell counter. Format: functional, cell-based. The procedure, abridged: (§3)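 K562 cells in RPMI 1640 with 10% fetal calf serum, seeded at 5000 cells/mL and held 15 h at 37 C in 5% CO2. Serial compound dilutions were added and cells incubated 7 days. Aliquots were mixed with 0.5% trypan blue; unstained and blue cells were counted on a Bürker chamber. Triplicate points, each count averaged from four determinations.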

Data set [6] deals with HeLa S3 (Homo sapiens). Description: Growth inhibition of human HeLaS-3 cells pretreated for 2 days measured after 2 days of compound wash out by Burker cell counter.
Data set [7] relates to HeLa S3. The experiment in a line: Inhibition of DNA syntheses in human HeLaS3 cells assessed as [3H]thymidine incorporation at 50 uM after 40 mins by scintillation counter. It counts as functional, cell-based. The procedure, abridged:
as §1

Data set [8] has as its system HeLa S3. The experiment in a line: Inhibition of RNA syntheses in human HeLaS3 cells assessed as inhibition of [3H]uridine incorporation after 40 mins by scintillation counter. It counts as functional, cell-based. In outline: as §1
Data set [9] in a line: Cellular permeability in human HeLaS3 cells assessed as level of [3H]AMP produced at 2.5 to 25 uM by scintillation counter. The settings on record: hela s3, 25 µM. Format: ADME, cell-based. The procedure, abridged: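 HeLaS-3 cells grown in DMEM with fetal calf serum at 37 C, trypsinized, then resuspended at 10^6 cells/mL in serum-free DMEM with compound and 3 μCi [3H]Ado (25 Ci/mmol) at 37 C. Samples taken at 0, 10, 20, 30 and 40 min were spotted on DE-81 filters and washed. [3H]AMP was measured by scintillation counting. Mean of three determinations.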

Data set [10] relates to HL-60. The experiment in a line: Induction of apoptosis in human HL60 cells assessed as DNA content at 100 uM after 48 hrs by flow cytometry relative to vehicle-treated. Format: functional. The procedure, abridged: (§4)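 HL-60 cells treated with vehicle (0.1% DMSO) or 25-100 μM compound for 24, 48 or 72 h, harvested by centrifugation, PI-stained for 30 min at 37 C in the dark, and analysed by flow cytometry (10 000 gated events). Cells with under 2N DNA content were scored apoptotic. Three independent experiments.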

For data set [11], the system named is HL-60. The experiment in a line: Induction of apoptosis in human HL60 cells assessed as DNA content at 50 uM after 24 hrs by flow cytometry relative to vehicle-treated control. It counts as functional. In outline:
as §4
A general note: In flow cytometry, cells or beads pass a laser one at a time.

For data set [12], the system named is HL-60. The experiment in a line: Cytotoxicity against human HL60 cells after 72 hrs. Format: functional, cell-based. The settings on record: HL-60, 72 h. The procedure, abridged:
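HL-60 cells (40 000/well) in RPMI-1640 with 10% FBS and penicillin/streptomycin, seeded for 24 h, then exposed to vehicle (0.1% DMSO) or a concentration range for 72 h. AlamarBlue (10% v/v) was added for 4.5 h at 37 C and fluorescence read at ex 544/em 590 nm. Viability is relative to vehicle control; IC50 from dose-response curves; three independent experiments.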

Data set [13] relates to K562. The experiment in a line: Growth inhibition of human K562 cells after 7 days by Burker cell counter. Format: functional. The settings on record: K562, 168 h. In outline: as §3
Data set [14] has as its system HeLa S3. Description: Cytostatic activity against human HeLaS3 cells at 40 uM after 24 to 48 hrs compound added for every 24 hrs. Format: functional, cell-based. The procedure, abridged:
as §2

The subject of data set [15] is HL-60. Description: Induction of apoptosis in human HL60 cells assessed as DNA content at 100 uM after 24 hrs by flow cytometry relative to vehicle-treated. It counts as functional. The procedure, abridged:
as §4

Usually inhibition stands for how much of the control response was suppressed. The term IC50 denotes the concentration that inhibits the measured activity by half. Broadly, the GI50 is the concentration at which growth is held to half of that of the control.

Active and inactive are the calls of the source. The rule behind the calls is not given here.

Chain of Adenosine kinase (P55263 whole entry): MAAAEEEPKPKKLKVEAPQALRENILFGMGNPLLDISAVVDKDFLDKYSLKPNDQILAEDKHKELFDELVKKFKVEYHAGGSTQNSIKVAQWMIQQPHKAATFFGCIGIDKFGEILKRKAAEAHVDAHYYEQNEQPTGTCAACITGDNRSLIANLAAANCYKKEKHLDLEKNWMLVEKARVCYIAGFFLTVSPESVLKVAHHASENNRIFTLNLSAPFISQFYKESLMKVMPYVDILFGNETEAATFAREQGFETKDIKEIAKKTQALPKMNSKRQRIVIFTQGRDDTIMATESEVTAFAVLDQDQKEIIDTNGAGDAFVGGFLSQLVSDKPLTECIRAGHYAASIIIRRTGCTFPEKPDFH

With `CCC1(c2ccc(CSc3ccccc3)cc2)Oc2ccccc2-n2cccc2C1=O` (racemic), the “growth inhibition (GI)” value in the data set with HeLa S3 (Homo sapiens) [1] was “Active”. Also, the inhibition in data set [2] came out at 15%. Also, the result in the data set on HeLa S3 [3], in the data set filed under Homo sapiens, in the data set with HeLa S3 [7] and in the data set with HeLa S3 [14] was inactive. In addition, in data set [4], the Stability result is given as “Stable”. The 50% inhibitory concentration (IC50) turned out to be 1.2 µM on Adenosine kinase, 118 µM in the data set with NIH3T3, 50 µM with HeLa S3 [8] and 34.2 µM in the data set on HL-60 [12]. Moreover, the Activity entry is “Not toxic” in the data set on K562 [5], 90% with HL-60 [10], 44% in the data set with HL-60 [11] and 70% in the data set with HL-60 [15]. The “growth inhibition (GI)” value in the data set on HeLa S3 (Homo sapiens) [6] is “inactive”. In addition, in [9], the Drug uptake entry is reported as “Active”. In the data set with K562 [13], this compound had a 50% growth inhibitory concentration (GI50) of 1 µM.

These data come from ChEMBL document CHEMBL1687916, “Non-nucleoside inhibitors of human adenosine kinase: synthesis, molecular modeling, and biological studies” (J Med Chem, 2011).
